# ChEMBL document CHEMBL1121966, “(2R*,3S*)-1-[125I]Iodo-2,3-bis(4-hydroxyphenyl)pentane ([125I]iodonorhexestrol) and (2R*,3S*)-1-[77Br]Bromo-2,3-bis(4-hydroxyphenyl)pentane ([77Br]bromonorhexestrol), two gamma-emitting estrogens that show receptor-mediated uptake by target tissues in vivo” (1982)
# Assays:
# [1] = species: Rattus norvegicus; assay: % compound injected per gram uterus at 6 hr; type: functional
# [2] = species: Rattus norvegicus; assay: Percent injected dose per gram esophagus at 3h; type: functional
# Outline: (§1)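 Dual-label study in immature 25-day female Sprague-Dawley rats (ca. 50 g). Each received 2 μCi [77Br]bromo tracer (≤1.25 pmol/dose) and 2 μCi 16α-[125I]iodoestradiol (2 pmol/dose) by tail or jugular vein, in ethanol diluted with saline/rat serum 1:1. Rats were killed at 3 or 6 h; blood and 11 tissues were weighed and counted. Five rats per time point; mean ± SD.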
# [3] = species: Rattus norvegicus; assay: Percent injected dose per gram kidney at 1 hr; type: functional
# Outline: (§2)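 Immature (25-day, ca. 50 g) Sprague-Dawley female rats received an iv injection (jugular or tail vein) of HPLC-purified tracer in ethanol plus 0.9% NaCl/rat serum 1:1. Doses were 2 μCi [125I]iodo tracer (≤15 pmol), or 2 μCi [77Br]bromo tracer (≤1.25 pmol) with 2 μCi 16α-[125I]iodoestradiol. Animals were killed at 1 h; blood and tissues were weighed and γ-counted. Blocking: coinjected unlabeled estradiol, 9 μg (iodo) or 18 μg (bromo). Mean ± SD.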
# [4] = species: Rattus norvegicus; assay: Percent injected dose per gram kidney at 1 hr with unlabeled estradiol; type: functional; outline: as §2
# [5] = species: Rattus norvegicus; assay: Percent injected dose per gram kidney at 3h; type: functional; outline: as §1
# [6] = species: Rattus norvegicus; assay: Percent injected dose per gram liver at 1 hr; type: functional
# Outline: (§3)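 Immature (25 day) female Sprague-Dawley rats (ca. 50 g) were dosed iv (jugular or tail vein) in ethanol plus 0.9% NaCl/rat serum (1:1). Doses were 2 μCi of [125I]iodonorhexestrol (≤15 pmol/dose), or 2 μCi each of [77Br]bromonorhexestrol (≤1.25 pmol/dose) and 16α-[125I]iodoestradiol (2 pmol/dose). Rats were killed at 1, 3 or 6 h; blood and tissues were weighed and γ-counted. Thyroid weight assumed 0.005 g/100 g body weight. Mean ± SD.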
# [7] = species: Rattus norvegicus; assay: Percent injected dose per gram liver at 1 hr with unlabeled estradiol; type: functional
# Outline: (§4)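 Same iv biodistribution in immature female rats, killed at 1 h, with unlabeled estradiol coinjected to block receptor uptake: 9 μg with [125I]iodonorhexestrol (3 rats), 18 μg with the [77Br]bromonorhexestrol/16α-[125I]iodoestradiol pair (5 rats). Tissue and blood radioactivity were counted as % injected dose/g and tissue-to-blood ratio.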
# [8] = species: Rattus norvegicus; assay: Percent injected dose per gram liver at 3h; type: functional; outline: as §3
# [9] = Percent injected dose per gram liver at 6 hr; type: functional; outline: as §3
# [10] = species: Rattus norvegicus; assay: Percent injected dose per gram lung at 1 hr; type: functional; outline: as §3
# [11] = species: Rattus norvegicus; assay: Percent injected dose per gram lung at 6 hr; type: functional; outline: as §3
# [12] = species: Rattus norvegicus; assay: Percent injected dose per gram spleen at 1 hr; type: functional; outline: as §3
# [13] = species: Rattus norvegicus; assay: Percent injected dose per gram spleen at 1 hr with unlabeled estradiol; type: functional; outline: as §4
# [14] = species: Rattus norvegicus; assay: Percent injected dose per gram spleen at 3h; type: functional; outline: as §3
# [15] = species: Rattus norvegicus; assay: Percent injected dose per gram thyroid at 1 hr; type: functional, Thyroid gland; outline: as §3
# [16] = species: Rattus norvegicus; assay: Percent injected dose per gram thyroid at 1 hr with unlabeled estradiol; type: functional, Thyroid gland; outline: as §4
# [17] = species: Rattus norvegicus; assay: Percent injected dose per gram thyroid at 3h; type: functional, Thyroid gland; outline: as §3
# [18] = species: Rattus norvegicus; assay: Percent injected dose per gram thyroid at 6 hr; type: functional, Thyroid gland; outline: as §3
# [19] = species: Rattus norvegicus; assay: Percent injected dose per gram Uterus at 1 hr with unlabeled estradiol.; type: functional; outline: as §2
# [20] = species: Rattus norvegicus; assay: Percent injected dose per gram Uterus at 6 hr; type: functional; outline: as §1
# [21] = species: Rattus norvegicus; assay: Percent injected dose per gram blood at 1 hr; type: functional; outline: as §2
# [22] = species: Rattus norvegicus; assay: Percent injected dose per gram blood at 3h; type: functional; outline: as §1
# [23] = species: Rattus norvegicus; assay: Percent injected dose per gram blood at 6 hr; type: functional; outline: as §1
# [24] = species: Rattus norvegicus; assay: Percent injected dose per gram esophagus at 1 hr; type: functional; outline: as §2
# [25] = species: Rattus norvegicus; assay: Percent injected dose per gram Muscle at 6 hr; type: functional; outline: as §1
# [26] = species: Rattus norvegicus; assay: Percent injected dose per gram Ovaries at 1 hr; type: functional; outline: as §2
# [27] = species: Rattus norvegicus; assay: Percent injected dose per gram Ovaries at 1 hr with unlabeled estradiol; type: functional; outline: as §2
# [28] = species: Rattus norvegicus; assay: Percent injected dose per gram Ovaries at 3h; type: functional; outline: as §1
# [29] = species: Rattus norvegicus; assay: Percent injected dose per gram Ovaries at 6 hr; type: functional; outline: as §1
# [30] = species: Rattus norvegicus; assay: Percent injected dose per gram Uterus at 1 hr; type: functional; outline: as §2
# [31] = Spleen/blood distribution ratio was determined immature female rats at 1 hr; type: functional; outline: as §3
# [32] = Spleen/blood distribution ratio was determined immature female rats at 3h; type: functional; outline: as §3
# [33] = Esophagus/blood distribution ratio was determined in immature female rats at 1 hr with unlabeled estradiol; type: functional; outline: as §2
# [34] = Esophagus/blood distribution ratio was determined in immature female rats at 3h; type: functional; outline: as §1
# [35] = Esophagus/blood distribution ratio was determined in immature female rats at 6 hr; type: functional; outline: as §1
# [36] = Muscle/blood distribution ratio was determined immature female rats at 1 hr with unlabeled estradiol; type: functional; outline: as §2
# [37] = Muscle/blood distribution ratio was determined in immature female rats at 1 hr; type: functional; outline: as §2
# [38] = Thyroid/blood distribution ratio was determined in immature female rats at 3h; type: functional; outline: as §3
# [39] = Thyroid/blood distribution ratio was determined in immature female rats at 6 hr; type: functional; outline: as §3
# [40] = Liver/blood distribution ratio was determined in immature female rats at 1 hr; type: functional; outline: as §2
# [41] = Liver/blood distribution ratio was determined in immature female rats at 1 hr with unlabeled estradiol; type: functional; outline: as §2
# [42] = Liver/blood distribution ratio was determined in immature female rats at 3h; type: functional; outline: as §1
# [43] = Liver/blood distribution ratio was determined in immature female rats at 6 hr; type: functional; outline: as §1
# [44] = Lung/blood distribution ratio was determined in immature female rats at 1 hr; type: functional; outline: as §2
# [45] = Lung/blood distribution ratio was determined in immature female rats at 3h; type: functional; outline: as §1
# [46] = Lung/blood distribution ratio was determined in immature female rats at 6 hr; type: functional; outline: as §1
# [47] = Spleen/blood distribution ratio was determined immature female rats at 6 hr; type: functional; outline: as §3
# [48] = Spleen/blood distribution ratio was determined in immature female rats at 1 hr with unlabeled estradiol; type: functional
# [49] = Kidney/blood distribution ratio was determined in immature female rats at 1 hr; type: functional; outline: as §2
# [50] = Kidney/blood distribution ratio was determined in immature female rats at 1 hr with unlabeled estradiol; type: functional; outline: as §2
# [51] = Tissue/blood distribution ratio was measured in immature female rats at 1 hr; type: functional; outline: as §3
# [52] = Tissue/blood distribution ratio was measured in immature female rats at 1h, unlabeled estradiol (18 microg) coinjected; type: functional
# Outline: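 Immature female rats given iv [77Br]bromonorhexestrol with 16α-[125I]iodoestradiol (2 μCi each) plus 18 μg unlabeled estradiol coinjected; killed at 1 h. Tissue and blood were weighed and counted, and tissue-to-blood radioactivity ratios were computed; 5 animals, mean ± SD.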
# [53] = Tissue/blood distribution ratio was measured in immature female rats at 3h; type: functional; outline: as §3
# [54] = Uterus/blood distribution ratio was measured in immature female rats at 1 hr; type: functional; outline: as §3
# [55] = Uterus/blood distribution ratio was measured in immature female rats at 3h; type: functional; outline: as §3
# [56] = Uterus/blood distribution ratio was measured in immature female rats at 6 hr; type: functional; outline: as §3
# [57] = Muscle/blood distribution ratio was determined in immature female rats at 6 hr; type: functional; outline: as §1
# [58] = species: Rattus norvegicus; assay: Percent injected dose per gram Muscle at 1 hr; type: functional; outline: as §2
# [59] = species: Rattus norvegicus; assay: Percent injected dose per gram Uterus at 3h; type: functional; outline: as §1
# [60] = species: Rattus norvegicus; assay: Percent injected dose per gram kidney at 6 hr; type: functional; outline: as §1
# [61] = Esophagus/blood distribution ratio was determined in immature female rats at 1 hr; type: functional; outline: as §2
smiles,measurement,setting,value
CC[C@H](c1ccc(O)cc1)[C@@H](CBr)c1ccc(O)cc1,Injected,[1],3.19
same,Injected dose,[2],0.61%
same,Injected dose,[3],0.94%
same,Injected dose,[4],0.7%
same,Injected dose,[5],0.84%
same,Injected dose,[6],1.28%
same,Injected dose,[7],1.46%
same,Injected dose,[8],1.05%
same,Injected dose,[9],0.93%
same,Injected dose,[10],0.42%
same,Injected dose,[11],1.02%
same,Injected dose,[12],0.38%
same,Injected dose,[13],0.34%
same,Injected dose,[14],0.6%
same,Injected dose,[15],0.26%
same,Injected dose,[16],0.25%
same,Injected dose (g),[17],0.09%
same,Injected dose,[18],0.18%
same,Injected dose,[19],0.95%
same,Injected dose,[20],3.19%
same,Injected dose,[21],0.75%
same,Injected dose,[22],1.24%
same,Injected dose,[23],1.36%
same,Injected dose,[24],0.38%
same,Injected dose,[25],0.35%
same,Injected dose,[26],1.38%
same,Injected dose,[27],0.72%
same,Injected dose,[28],1.28%
same,Injected dose,[29],1.93%
same,Injected dose,[30],3.16%
same,Ratio,[31],0.52
same,Ratio,[32],0.48
same,Ratio,[33],0.59
same,Ratio,[34],0.49
same,Ratio,[35],0.5
same,Ratio,[36],0.31
same,Ratio,[37],0.48
same,Ratio,[38],0.08
same,Ratio,[39],0.13
same,Ratio,[40],1.69
same,Ratio,[41],1.51
same,Ratio,[42],0.84
same,Ratio,[43],0.69
same,Ratio,[44],0.6
same,Ratio,[45],0.68
same,Ratio,[46],0.76
same,Ratio,[47],0.55
same,Ratio,[48],0.51
same,Ratio,[49],1.29
same,Ratio,[50],0.84
same,Ratio,[51],1
same,Ratio,[52],1
same,Ratio,[53],1
same,Ratio,[54],4.49
same,Ratio,[55],2.86
same,Ratio,[56],2.51
same,Ratio,[57],0.26
same,Injected dose,[58],0.29%
same,Injected dose,[59],3.59%
same,Injected dose,[60],0.9%
same,Ratio,[61],0.54
